# Test results reported in publication PMC11543989 (Communications Biology, 2024).
# “Also recorded” adds a separate entry of the source.
# Experiments:
# HCoV-229E [1] = experiment: microbe, parasite or virus in culture; assay type: cell-based
# HCoV-229E [2] = assay type: cell-based
# AMPK, mTOR, Akt [3] = assay type: cell-based, human; conditions: 30 µM, HeLa-replicon cells, doxycycline 24 hours
# HCoV-229E [4] = assay type: cell-based; remark: listed apart in the source
# AMPK, mTOR, Akt [5] = assay type: cell-based, human
# SARS-CoV-2 [6] = assay type: cell-based
# SARS-CoV-2 replicon = experiment: HeLa-integrated SARS-CoV-2 replicon activity, N-HiBiT luminescence; assay type: cell-based
# Procedure, shortened: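 HeLa Flp-In T-REx replicon cells plated at 10% confluence, then induced 24 h later with 3 µg/mL doxycycline in regular FBS. After 16-24 h, a lytic detergent buffer with LgBiT and furimazine was added at a volume equal to the media to complement HiBiT-tagged nucleoprotein. Plates were shaken 10 min before reading luminescence. Replicon-free parental cells gave background; compound concentrations were compared with DMSO.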
# proximal lung organoids = experiment: Organoid viability by LDH release; assay type: cell-based, human; conditions: days 3 and 4, cordycepin 30 µM
# Procedure, shortened: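 Human proximal airway organoids derived from embryonic stem cells, expanded in matrigel in AES expansion medium, plated as one matrigel dome (~2000 organoids) per well. Test compounds (10 or 30 µM) or 0.5% DMSO were added on day 0, with three domes per condition. LDH release was read over 4 days; absorbance at 490 nm minus 680 nm background was converted to % cytotoxicity.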
# HCoV-229E [7] = conditions: concentrations higher than 0.1 µM; cited from earlier work
# SARS-CoV-2 [8] = conditions: cited from earlier work
# HCoV-229E [9] = assay type: cell-based; remark: listed apart in the source
compound,measurement,setting,value
"CN(C)C(=N)N=C(N)N [Metformin, metformin]","229E replication, various concentrations",HCoV-229E [1],inhibited 229E replication in a dose-dependent manner
"Nc1ncnc2c1ncn2[C@@H]1O[C@H](CO)C[C@H]1O [Cordycepin, cordycepin]","229E viral RNA release in media, time of incubation assay",HCoV-229E [2],dramatically reduced viral RNA release in media even up to 72 hpi
same,"229E viral RNA release, pre-treatment assay",HCoV-229E [2],reduced viral RNA release; also recorded: strong inhibition
same,"level of 229E viral RNA released, time of removal assay",HCoV-229E [2],reduced the level of viral RNA released even after being removed
same,"AMPK, mTOR or Akt phosphorylation","AMPK, mTOR, Akt [3]",No significant changes
same,total Akt levels,"AMPK, mTOR, Akt [3]",did decrease
same,total mTOR protein levels,"AMPK, mTOR, Akt [3]",not affected
same,IC50,"HCoV-229E [1]; Human coronavirus 229E, Huh-7, read-out: IC50, 229E viral replication (Fig. 6B)",2100 nM
same,"infectivity by TCID50, fold higher than that observed for BTZ-1 and ADEP-42",HCoV-229E [4],around 5 fold
same,phosphorylation level of AMPK,"AMPK, mTOR, Akt [5]",increased
same,protein level of AMPK,"AMPK, mTOR, Akt [5]",remained constant
same,total levels of mTOR and Akt compared to DMSO,"AMPK, mTOR, Akt [5]",large decrease
same,reduction of SARS-CoV-2 RNA release,SARS-CoV-2 SB2 strain,99%
same,SI = CC50/IC50,SARS-CoV-2 SB2 strain; SARS-CoV-2,more than 20
same,difference in SARS-CoV-2 viral RNA release compared to DMSO,SARS-CoV-2 [6],100 fold
same,inhibition of replicon activity,"SARS-CoV-2 replicon; 3 µg/mL doxycycline, 24 hours",did not show inhibition of replicon activity
same,cytotoxicity (LDH assay),proximal lung organoids,below 20%
"CCC(CC)COC(=O)[C@H](C)N[P@](=O)(OC[C@H]1O[C@@](C#N)(c2ccc3c(N)ncnn23)[C@H](O)[C@@H]1O)Oc1ccccc1 [Remdesivir, remdesivir]","229E viral RNA release, pre-treatment assay",HCoV-229E [2],little to no inhibition
same,inhibition of 229E,HCoV-229E [7],~100%
same,IC50,"SARS-CoV-2 replicon; read-out: IC50, inhibition of replicon activity, 3 µg/mL doxycycline, 24 hours",400 nM
COc1ccc2c(c1)[nH]c1c(C)nccc12 [harmine],IC50,SARS-CoV-2 [8],7500 nM
Nc1ncnc2c1ncn2[C@@H]1O[C@H](COP(=O)(O)OP(=O)(O)OP(=O)(O)O)C[C@H]1O [cordycepin-TP],229E S protein expression (IF),HCoV-229E [9],did not impact S protein expression
same,229E viral RNA release,"HCoV-229E [1]; 10 µM, same concentration as cordycepin, […]",only weakly inhibited viral RNA release
